Data reported in PubChem BioAssay.
The source made the active and inactive calls. Cut-off read from the data, not from the text of the source, unless noted: active = inhibition above about 30%; inactive = the rest. Peptide text beside a SMILES is read from it. * marks the point of attachment. Boc = CC(C)(C)OC(=O)*

Columns and labels:
[1] = reducers of endogenous Her2 protein level, primary screen, SKBR3 breast tumor cells, AlphaScreen, ATP viability (AID 461;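 active = Her2 level under about 52% in both replicate screens, with viability over 70% of control, limit read from the data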;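 for Her2 level: lower value means less Her2 protein in the cells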;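 for viability: percent of carrier control wells set as 100% viability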); conditions: 18-24 h, measured here: SKBR3 viability, ATP luminescence, at 10 µM
[2] = target: Receptor tyrosine-protein kinase erbB-2 (Homo sapiens) (UniProt P04626); experiment: as above; conditions: 18-24 h, at 10 µM, stronger effect = lower value
[3] = SK-BR-3 cell growth inhibitors, pilot screen, 24 h, human (AID 572;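 active = viability at or below 10% of carrier control in both of two separate runs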;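 note: compound exposure lasted between 18 and 24 h rather than exactly 24 h; 100% = carrier-treated control wells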); conditions: SK-BR-3 viability, CellTiter-Glo luminescence, at 10 µM, stronger effect = lower value
[4] = HUVEC growth inhibition – cell-based, human, primary screen (AID 575;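 active = viability at or below 30% in both replicate assays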;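 note: 100% = median of untreated cell wells with 0.1% DMSO on each plate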); conditions: HUVEC proliferation, CellTiter-Glo luminescence, 72 h; at 10 µM; stronger effect = lower value
Summary of the method: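 System – primary HUVEC, no more than 12 passages · Medium – Low-serum (2% FBS) EBM, supplemented · Times – 72 h exposure, 37 °C, 5% CO2, 30 min RT equilibration · Measured by – luminescent ATP assay · Read-out – % viability relative to median vehicle-well signal on each plate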

[5] = growth inhibitors of H69AR lung tumor, primary screen, human, duplicate replicates (AID 580;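 active = viability at or under a set limit in both replicates, limit being median viability minus 3 SD, cut at about 48% in these data, passing the limit was not always enough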;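 note: 100% = mean luminescence of untreated wells and 0% = no signal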); conditions: H69AR lung tumor cells viability, ATP luminescence, 72 h; at 10 µM; stronger effect = lower value
[6] = reversal of MRP1-mediated doxorubicin resistance, pilot screen, H69AR cells, doxorubicin co-treatment (AID 601;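 active = viability loss from added drug above about 55%, and viability with drug at most 40%, in both replicates, limit read from the data, passing the limit was not always enough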); conditions: CellTiter-Glo, 72 h, at 10 µM; for differential viability (reversal): stronger effect = higher value
[7] = 384-well plate pilot, post-Golgi transport modulator project, inhibition of yeast transport mutant growth (AID 636; in the data active = inhibition above about 31%); conditions: absorbance 615 nm, about 18 h, stronger effect = higher value
[8] = growth suppression of yeast trafficking mutant, preliminary HTS, modulators of trafficking downstream of Golgi apparatus project, 1536-format plate, OD 615 nm (AID 637); conditions: yeast transport mutant growth, absorbance 615 nm, 18 h; stronger effect = higher value
[9] = H69AR cells + 2 uM doxorubicin, measured here: viability with 2 uM doxorubicin, stronger effect = lower value
[10] = H69AR cells, compound alone cytotoxicity

Chain of Receptor tyrosine-protein kinase erbB-2 (Homo sapiens) (P04626 whole entry, looked up): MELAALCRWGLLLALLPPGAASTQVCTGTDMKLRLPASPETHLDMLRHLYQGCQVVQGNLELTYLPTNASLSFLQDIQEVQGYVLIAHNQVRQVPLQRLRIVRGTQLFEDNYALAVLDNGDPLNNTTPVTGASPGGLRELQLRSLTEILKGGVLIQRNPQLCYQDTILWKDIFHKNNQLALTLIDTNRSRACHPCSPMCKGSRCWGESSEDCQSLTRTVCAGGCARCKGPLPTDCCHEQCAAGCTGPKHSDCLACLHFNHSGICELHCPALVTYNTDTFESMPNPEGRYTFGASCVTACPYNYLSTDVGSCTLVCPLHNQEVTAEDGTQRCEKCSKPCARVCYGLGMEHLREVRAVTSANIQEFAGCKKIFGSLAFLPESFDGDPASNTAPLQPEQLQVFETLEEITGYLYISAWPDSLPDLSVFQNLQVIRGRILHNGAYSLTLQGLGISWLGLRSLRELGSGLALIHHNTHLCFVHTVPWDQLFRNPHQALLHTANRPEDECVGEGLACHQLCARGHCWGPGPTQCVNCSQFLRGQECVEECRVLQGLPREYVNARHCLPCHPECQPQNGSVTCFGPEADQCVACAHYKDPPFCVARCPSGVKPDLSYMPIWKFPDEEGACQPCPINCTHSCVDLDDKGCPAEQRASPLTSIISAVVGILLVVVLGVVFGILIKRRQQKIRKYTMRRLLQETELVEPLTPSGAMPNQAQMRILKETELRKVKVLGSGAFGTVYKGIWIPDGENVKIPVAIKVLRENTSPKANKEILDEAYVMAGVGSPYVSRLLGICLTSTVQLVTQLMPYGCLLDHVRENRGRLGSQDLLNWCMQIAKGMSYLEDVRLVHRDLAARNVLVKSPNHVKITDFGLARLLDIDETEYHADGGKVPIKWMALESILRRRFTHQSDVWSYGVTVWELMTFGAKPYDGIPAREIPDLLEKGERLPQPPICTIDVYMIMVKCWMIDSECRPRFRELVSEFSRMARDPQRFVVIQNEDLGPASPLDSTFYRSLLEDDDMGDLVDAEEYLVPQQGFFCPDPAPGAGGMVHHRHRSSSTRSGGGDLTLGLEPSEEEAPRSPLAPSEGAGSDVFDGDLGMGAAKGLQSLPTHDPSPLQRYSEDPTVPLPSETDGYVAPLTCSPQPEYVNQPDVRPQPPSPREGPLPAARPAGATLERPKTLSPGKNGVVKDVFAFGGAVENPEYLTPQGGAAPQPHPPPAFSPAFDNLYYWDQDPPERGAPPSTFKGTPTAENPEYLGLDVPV

Row | SMILES | viability [1] [%] | Her2 level [2] | viability [3] | viability [4] | viability [5] | differential viability (reversal) ([6]; H69AR cells + 2 uM doxorubicin) | viability [6, 9] [%] | viability [6, 10] [%] | inhibition [7] | inhibition [8]
1 | CCOC(=O)c1ccccc1NC(=O)c1cc2sccc2n1C | 90 | 96% (inactive) | 90% (inactive) | 70.5% (inactive) | 81% (inactive) | 3.9% (inactive) | 77 | 81 | 1.23% (inactive) | -2.38% (inactive)
2 | Cc1cnc(-c2nnc(N(C)C(=O)C3CCOC3)s2)cn1 (stereo not given) | 90.5 | 89.5% (inactive) | 90.5% (inactive) | 98.2% (inactive) | 101% (inactive) | 17% (inactive) | 84.4 | 101 | -1.45% (inactive) | -10.9% (inactive)
3 | Nc1nnc(-c2ccccc2)c(-c2ccccc2)n1 | 96.5 | 90% (inactive) | 96.5% (inactive) | 86.4% (inactive) | 99.2% (inactive) | 5.16% (inactive) | 94 | 99.2 | -4.53% (inactive) | 7.42% (inactive)
4 | O=C(NCc1cccnc1)c1cn(CCc2ccccc2)nn1 | 99.5 | 93% (inactive) | 99.5% (inactive) | 130% (inactive) | 109% (inactive) | 20.4% (inactive) | 89 | 109 | -5.27% (inactive) | 4.33% (inactive)
5 | COc1ccc(CC(=O)Nc2ccc(-c3nnc(-c4ccc(C)cc4)o3)cc2)cc1 | 114 | 81.5% (inactive) | 114% (inactive) | 69.9% (inactive) | 4.72% (active) | -0.04% (inactive) | 4.76 | 4.72 | -1.58% (inactive) | -1.75% (inactive)
6 | O=c1cc(-c2ccccc2)[nH]c2nc3ccccc3n12 | 90.5 | 60.5% (inactive) | 90.5% (inactive) | 35.5% (inactive) | 9.48% (active) | -49.3% (inactive) | 58.8 | 9.48 | -2.76% (inactive) | -2.73% (inactive)
7 | O=C(Nc1ccc(N2CCN(Cc3ccccc3Cl)CC2)cc1)c1cccnc1 | 91 | 108% (inactive) | 91% (inactive) | 117% (inactive) | 103% (inactive) | 5.44% (inactive) | 98 | 103 | 2.16% (inactive) | 0.82% (inactive)
8 | O=c1c[n+]([O-])c2ccccc2n1OCc1c(F)cccc1F | 90.5 | 70.5% (inactive) | 90.5% (inactive) | 93.4% (inactive) | 88.2% (inactive) | 1.98% (inactive) | 86.3 | 88.2 | -3.33% (inactive) | -1.59% (inactive)
9 | COc1ccc(-c2cc(C(=O)NCc3ccc(Cl)cc3)no2)cc1OC | 92.5 | 88.5% (inactive) | 92.5% (inactive) | 83% (inactive) | 100% (inactive) | 0.66% (inactive) | 99.5 | 100 | -6.35% (inactive) | -0.33% (inactive)
10 | COc1ccc(N2CCN(C(c3cccs3)C(C)NC(=O)c3ccco3)CC2)cc1 (stereo not given) | 90 | 76.5% (inactive) | 90% (inactive) | 82.1% (inactive) | 86.3% (inactive) | -4.01% (inactive) | 90.3 | 86.3 | -4.53% (inactive) | -0.16% (inactive)
11 | CCOC(=O)Nc1ccc(OC)cc1S(=O)(=O)N1CCCCC1 | 88.5 | 93% (inactive) | 88.5% (inactive) | 112% (inactive) | 99% (inactive) | 17.7% (inactive) | 81.3 | 99 | -1.84% (inactive) | -1.8% (inactive)
12 | O=C(COC(=O)c1ccc(Br)o1)Nc1ccc(S(=O)(=O)N2CCCC2)cc1 | 80 | 74.5% (inactive) | 80% (inactive) | 102% (inactive) | 95.6% (inactive) | 13.3% (inactive) | 82.3 | 95.6 | -6.35% (inactive) | -1% (inactive)
13 | Cc1cc(NC(=O)C23CCC(C)(c4nc5cc(Cl)c(Cl)cc5nc42)C3(C)C)no1 (stereo not given) | 124 | 96.5% (inactive) | 124% (inactive) | 88.5% (inactive) | 91.6% (inactive) | 14.6% (inactive) | 77.1 | 91.6 | -3.42% (inactive) | 6.29% (inactive)
14 | O=C(COc1nnc2ccccn12)N1CCN(S(=O)(=O)c2ccccc2)CC1 | 107 | 86% (inactive) | 107% (inactive) | 98.8% (inactive) | 97.2% (inactive) | 13.2% (inactive) | 84 | 97.2 | -5.13% (inactive) | -5.09% (inactive)
15 | CCN(C(=O)c1cc2cc3ccc(C)cc3nc2o1)c1ccc(OC)cc1 | 85.5 | 99.5% (inactive) | 85.5% (inactive) | 61% (inactive) | 83.1% (inactive) | -12.9% (inactive) | 96 | 83.1 | -6.27% (inactive) | -6.39% (inactive)
16 | COc1cc2[nH]c(=O)n(CCC(=O)N3CCc4ccccc4C3)c(=O)c2cc1OC | 102 | 106% (inactive) | 102% (inactive) | 116% (inactive) | 92.4% (inactive) | -2.6% (inactive) | 95 | 92.4 | -4.73% (inactive) | -2.33% (inactive)

Row | SMILES | viability [1] [%] | Her2 level [2] | viability [3] | viability [4] | viability [5] | differential viability (reversal) ([6]; H69AR cells + 2 uM doxorubicin) | viability [6, 9] [%] | viability [6, 10] [%] | inhibition [7] | inhibition [8]
17 | O=C(CSc1nc2ccsc2c(=O)n1NC(=O)c1ccccc1)Nc1nccs1 | 105 | 86.5% (inactive) | 105% (inactive) | 96.9% (inactive) | 100% (inactive) | 2.06% (inactive) | 98 | 100 | -4.74% (inactive) | -2.83% (inactive)
18 | CCn1c(C(=O)N2CCCC(C(=O)NCCCc3ccccc3)C2)cc2sccc21 (stereo not given) | 102 | 96.5% (inactive) | 102% (inactive) | 64.3% (inactive) | 96.7% (inactive) | 3.47% (inactive) | 93.2 | 96.7 | -2.08% (inactive) | -9.84% (inactive)
19 | COC(=O)C(O)(CC(=O)c1ccc(OC)cc1)C(F)(F)F (stereo not given) | 100 | 98% (inactive) | 100% (inactive) | 91.5% (inactive) | 95.9% (inactive) | 0.63% (inactive) | 95.3 | 95.9 | -1.33% (inactive) | -5% (inactive)
20 | O=C(c1ccco1)N1CCN(c2ccc(Cl)cc2)CC1 | 86 | 116% (inactive) | 86% (inactive) | 95.6% (inactive) | 99.8% (inactive) | 19.1% (inactive) | 80.8 | 99.8 | -0.93% (inactive) | -5.4% (inactive)
21 | Cc1ccccc1-c1nc(Cc2ccccc2)no1 | 77.5 | 97.5% (inactive) | 77.5% (inactive) | 104% (inactive) | 102% (inactive) | 19.1% (inactive) | 82.5 | 102 | -0.51% (inactive) | -3.33% (inactive)
22 | COc1ccc(-n2nnc3c(=O)n(C/C=C/c4ccccc4)cnc32)cc1 | 116 | 100% (inactive) | 116% (inactive) | 105% (inactive) | 86.1% (inactive) | 8.94% (inactive) | 77.1 | 86.1 | -6.62% (inactive) | 1.33% (inactive)
23 | CN(C)S(=O)(=O)c1ccc(Oc2ccc(S(=O)(=O)N(C)C)cc2)cc1 | 80.5 | 96.5% (inactive) | 80.5% (inactive) | 54.4% (inactive) | 93.8% (inactive) | -0.755% (inactive) | 94.6 | 93.8 | -2.4% (inactive) | -7.14% (inactive)
24 | CCCCSCCCNC(=O)CS(=O)Cc1nc(-c2cccc(C)c2)oc1C (stereo not given) | 98.5 | 76% (inactive) | 98.5% (inactive) | 91.9% (inactive) | 87.5% (inactive) | -3.76% (inactive) | 91.2 | 87.5 | -1.58% (inactive) | -1% (inactive)
25 | Cc1ccc2[nH]c3c(c2c1)CCc1cn[nH]c1-3 | 132 | 68% (inactive) | 132% (inactive) | 66.4% (inactive) | 38.4% (active) | -18.3% (inactive) | 56.7 | 38.4 | -0.8% (inactive) | -8.23% (inactive)
26 | CC(=O)c1cc(C#N)c(SCC(=O)OC(C)C)nc1C | 102 | 80.5% (inactive) | 102% (inactive) | 88% (inactive) | 61.2% (inactive) | 23.3% (inactive) | 37.9 | 61.2 | -7.03% (inactive) | 5.67% (inactive)
27 | CCOc1cc(N2CCOCC2)c(OCC)cc1NC(=O)COC(=O)CCc1c[nH]c2ccccc12 | 97.5 | 98.5% (inactive) | 97.5% (inactive) | 105% (inactive) | 99.4% (inactive) | 4.66% (inactive) | 94.8 | 99.4 | -8.38% (inactive) | -8.83% (inactive)
28 | CC(C)(C)OC(=O)N1CCCC1C(=O)NC(Cc1ccccc1)C(=O)O (stereo not drawn) (Boc-Pro-Phe-OH; configuration not given here) | 116 | 102% (inactive) | 116% (inactive) | 96.1% (inactive) | 104% (inactive) | 8.93% (inactive) | 95.2 | 104 | -4.59% (inactive) | 0.48% (inactive)
29 | Cc1cccc(OCC(=O)N2CCC(N3CCCCCC3)CC2)c1 | 95.5 | 126% (inactive) | 95.5% (inactive) | 97.1% (inactive) | 106% (inactive) | 7.21% (inactive) | 98.8 | 106 | -1.45% (inactive) | -6.07% (inactive)
30 | CCCn1c2c(c(O)c(C(=O)NC)c1=O)CCCC2 | 124 | 95% (inactive) | 124% (inactive) | 92.7% (inactive) | 86% (inactive) | -7.29% (inactive) | 93.3 | 86 | -4.34% (inactive) | 2.42% (inactive)
31 | O=C(CCN1C(=O)COc2ccccc21)NCCN1CCN(c2cccc(Cl)c2)CC1 | 94.5 | 84% (inactive) | 94.5% (inactive) | 90.9% (inactive) | 83.8% (inactive) | -11.3% (inactive) | 95.1 | 83.8 | -1.04% (inactive) | -3.33% (inactive)
